High-throughput results: PubChem BioAssay, The Scripps Research Institute Molecular Screening Center
ASAP1 GAP inh = ASAP1 ArfGAP inhibition; Q9ULH1; inhibition, % at 16.5 µM; ASAP1-stimulated ARF1 GTP hydrolysis, GDP FP detection; AID 624377; 360,000 compounds, 0.19% hits; in the data active = inhibition above about 25%
Target sequence (Q9ULH1 325-724 limits assumed): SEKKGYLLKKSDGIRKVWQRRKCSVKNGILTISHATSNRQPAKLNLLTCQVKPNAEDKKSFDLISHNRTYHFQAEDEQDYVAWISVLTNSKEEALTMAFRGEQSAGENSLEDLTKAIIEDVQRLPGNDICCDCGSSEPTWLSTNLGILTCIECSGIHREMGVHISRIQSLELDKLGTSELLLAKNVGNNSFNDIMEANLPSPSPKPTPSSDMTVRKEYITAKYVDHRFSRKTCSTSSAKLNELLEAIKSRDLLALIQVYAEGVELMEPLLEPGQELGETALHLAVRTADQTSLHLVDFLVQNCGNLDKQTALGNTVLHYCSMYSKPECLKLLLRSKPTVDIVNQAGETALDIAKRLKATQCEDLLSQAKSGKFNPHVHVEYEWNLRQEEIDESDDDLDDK
MsrA inhibitor = inhibits bovine methionine sulfoxide reductase A; purified bovine MsrA, absorbance read-out; inhibition, % at 15.5 µM; 360,000 compounds, 0.75% hits; AID 651718; in the data active = inhibition above about 4.5%
ARFGAP1 inh = inhibits rat ARF GTPase activating protein 1 | Q62848 | Arfgap1-stimulated ARF1 GTP hydrolysis, GDP FP detection | inhibition, % at 16.5 µM | 360,000 compounds, 0.26% hits | AID 651572;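 active = inhibition above a per-plate limit, mean inhibition of low control wells plus 3 SD, cut at about 25% in these data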
Target sequence (Q62848 1-136 limits assumed): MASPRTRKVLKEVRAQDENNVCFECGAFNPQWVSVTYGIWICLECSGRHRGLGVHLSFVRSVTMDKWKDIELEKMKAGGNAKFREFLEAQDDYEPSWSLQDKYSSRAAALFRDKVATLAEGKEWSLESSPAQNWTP
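material = rat Arfgap1 catalytic domain, aa 1-136 | also added = human ARF1(Δ1-17)-GTP substrate | compound dosing = one concentration, 16.5 µM, DMSO 1.26% | times = GTP hydrolysis reaction 2 h at 25 °C | measured by = FP, GDP Alexa 633 tracer displaced from anti-GDP antibody, 620/688 nm | evaluation = percent inhibition of Arfgap1-stimulated GTP hydrolysis | replication = single well per compound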
MsrA act = activators of bovine methionine sulfoxide reductase A. purified bovine MsrA, absorbance read-out. activation, % at 10.6 µM. 360,000 compounds, 0.3% hits. AID 602163; in the data active = activation above about 7.5%
MsrA activ conf = confirmation of bovine methionine sulfoxide reductase A activators; activation, % at 10.6 µM; 1,000 compounds, 12% hits; shares compounds with MsrA act; purified bovine MsrA, absorbance read-out; in the data active = activation above about 4%;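 also: enzyme coupled to thioredoxin and thioredoxin reductase with NADPH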
Of the large screens only hits and unclear results are named; the others gave an inactive call (follow-up assays come after a bar, where shown). This is a sample that favours compounds with a hit; in the whole collection about 1.4% have one here.

Cc1cc(C)c(S(=O)(=O)/N=C2/C=C(Sc3ncn[nH]3)C(=O)c3ccccc32)cc1C	MsrA inhibitor 61, MsrA act 14 | MsrA activ conf 8.0
COc1ccc(S(=O)(=O)N2CCOCC2)cc1NC(=O)COC(=O)c1ccc([N+](=O)[O-])s1	MsrA act 20 (no result: ASAP1 GAP inh, MsrA inhibitor, ARFGAP1 inh) | MsrA activ conf 11
CC(CN(C)Cc1ccccc1)OC(=O)c1cccs1 (configuration not stated)	MsrA act 8.4 | MsrA activ conf inactive
c1ccc(-c2cc3c(N4CCOCC4)ncnc3s2)cc1	MsrA act 8.0 | MsrA activ conf inactive
O=C(NC1CCCCC1)C(c1cccc2ccccc12)n1c(=O)c(-c2ccco2)nc2ccccc21 (configuration not stated)	none (no result: MsrA act)
CC(=O)C1C(=O)c2c(cccc2[N+](=O)[O-])C1=Nc1ccccc1C (configuration not stated)	none (no result: MsrA act)
CCc1nc2c(OCc3ccccc3C)cccn2c1N(C)C(=O)C1CC1	none
COc1ccc(C(CNC(=O)c2cccc(N(C)C)c2)N2CCCC2)cc1 (configuration not stated)	MsrA act 9.0 | MsrA activ conf inactive
CCOC(=O)NC(=O)c1cn(CCN(C)C)c(=O)[nH]c1=O	none
CC(=O)Nc1ccc(C(=O)OCC(=O)c2cccc([N+](=O)[O-])c2)cc1	MsrA act 8.4 | MsrA activ conf inactive
C=CCN1C(=O)c2ccccc2C1(O)Cc1ccccc1 (configuration not stated)	MsrA act 11 | MsrA activ conf inactive
CSCCC(NC(=O)c1ccco1)C(=O)NCc1ccc2c(c1)OCO2 (configuration not stated)	none
O=c1cc(N2CCC3(CC2)OCCO3)[nH]c(=O)n1C1CCCCC1	MsrA act 9.6 | MsrA activ conf inactive
CCCc1c(C(=O)N/N=C/C(C)=C/c2ccccc2)nnn1-c1nonc1N	none
CC(C)(C)c1ccc(NC(=O)COC(=O)c2ccc([N+](=O)[O-])s2)cc1	MsrA act 10 | MsrA activ conf 4.3
CC(=O)c1c(C)[nH]c(C(=O)Nc2cccc(S(=O)(=O)N3CCCC3)c2)c1C	none
CC1(C(=O)Nc2ccccc2)CCN1C(=O)Cc1ccc(-c2ccccc2)cc1 (configuration not stated)	MsrA act 14 | MsrA activ conf 5.2
CSCC[C@H](NC(=O)OC(C)(C)C)C(=O)N1CCC(C(=O)N[C@@H](C)C(=O)NC(C)c2ccccc2)CC1 (some centres not stated)	none
CC(=O)NCc1ccc(S(=O)(=O)N/N=C/c2ccc(Br)cc2)cc1	none
Cc1ccc(S(=O)(=O)Nc2cccc(-c3ccc4nnc(C)n4n3)c2)s1	MsrA act 20 | MsrA activ conf inactive
Cc1ccc(-n2nc3c(=O)n(CC(=O)NCc4ccccn4)nc(C)c3c2C)cc1	none
COC(=O)c1[nH]c2ccccc2c1NC(=O)Oc1ccccc1	none
CC(=O)Nc1ccc(NC(=O)CCC(=O)OCC(=O)c2cccc([N+](=O)[O-])c2)cc1	none
Cc1cccc(C)c1NC(=O)COC(=O)C1CC1	MsrA act 9.7 | MsrA activ conf inactive
CCCCN1C(=O)C(CC(=O)NCCCCc2ccccc2)CC(C(=O)N(C)C)=C1C (configuration not stated)	none
COCCCNc1ncnc2c1sc1nc(-c3ccco3)c3c(c12)CC(C)(C)OC3	none
COc1cccc(-n2nnc3c(=O)n(Cc4ccc(C)cc4)cnc32)c1	none
CCN(CC)CCN(Cc1cc2cc3c(cc2[nH]c1=O)OCCO3)C(=S)NCC1CCCO1 (configuration not stated)	none
COc1cc2c(cc1OC)C(=O)C(Br)CC2 (configuration not stated)	MsrA act 14 (no result: ASAP1 GAP inh, MsrA inhibitor, ARFGAP1 inh) | MsrA activ conf inactive
COC(CNC(=O)c1cn(C)c2ccc(S(=O)(=O)N(C)C3CCCCC3)cc2c1=O)OC	none
O=C1c2ccccc2-c2c1cccc2C(=O)N(CCO)CCO	MsrA act 12 | MsrA activ conf inactive
Cn1c(=O)cc(SCC(=O)NCc2ccc(F)cc2)c2ccccc21	none
CN(CCc1cnn(C)c1)Cc1nc(Cc2ccccc2)no1	MsrA act 10 | MsrA activ conf inactive
COc1ccc(Cc2c(-c3ccc(C)cc3)nc3cc(C)c(Br)c(C)n23)c(C)c1	none
COCCn1c(C)cc(C(=O)COC(=O)/C=C/c2ccc(OC)cc2OC)c1C	none
Cc1[nH]c2ccccc2c1CC(=O)O	MsrA act 13 | MsrA activ conf inactive
OC12CCCCC1C(c1ccc3c(c1)OCO3)N(Cc1ccc(F)cc1)CC2 (configuration not stated)	MsrA act 9.5 | MsrA activ conf inactive
CN(Cc1ccccc1F)c1ncnc2sccc12	MsrA act 14 | MsrA activ conf inactive
CCc1cccc(NC(=O)c2cccc3c2C(=O)N(C2CCCCC2)C3)c1	MsrA act 8.6 (no result: ASAP1 GAP inh, MsrA inhibitor, ARFGAP1 inh) | MsrA activ conf inactive
CN(CCCC(=O)Nc1ccncc1)S(=O)(=O)c1ccc(Cl)cc1	MsrA act 7.9 | MsrA activ conf inactive
COc1ccccc1NC1=C(N2CCCCC2)C(=O)c2ccccc2C1=O	none (no result: ASAP1 GAP inh, MsrA inhibitor, ARFGAP1 inh)
CC1CCN(C(=O)Cn2nnc(-c3ccc(N)cc3)n2)CC1	none
CC(=O)Nc1ccc(OCC(=O)NCCc2ccccc2)cc1	MsrA act 7.8 | MsrA activ conf inactive
O=C(COc1ccccc1)Nc1ccc([N+](=O)[O-])cc1	MsrA act 20 | MsrA activ conf inactive
Cc1cccc(Nc2ncnc(N)n2)c1	MsrA act 13 | MsrA activ conf inactive
Cc1ccc(S(=O)(=O)N2CCN(Cc3ccco3)CC2)c(C)c1	none
Cc1cc(Cl)cc2sc(=S)[nH]c12	MsrA act 8.2 | MsrA activ conf inactive
CCCCN(C=O)c1c(CC)nc2c(OCc3ccc(C(F)(F)F)cc3)cccn12	none
CCC(Oc1ccccc1C)C(=O)N1CCCN(C)CC1 (configuration not stated)	MsrA act 14 | MsrA activ conf inactive
C#CCN1C=C(C(=O)OCC)C(C)NS1(=O)=O (configuration not stated)	none
O=C1NC(=O)C(Cc2ccc(O)cc2)N1 (configuration not stated)	none
CC1=C/C(=C(/c2ccc(O)c(C)c2)c2ccccc2S(=O)(=O)O)C=CC1=O	none
CCOC(=O)C1=C(C)N(C)C(=O)NC1c1c(C)nn(-c2ccc(C)cc2)c1Cl (configuration not stated)	MsrA act 13 | MsrA activ conf inactive
Cc1cc(-c2nnc3n2N=C(c2ccc(-c4ccccc4)cc2)CS3)n[nH]1	none
O=C1c2ccccc2C(=O)c2c(/C=C/N3CCCCC3)ccnc21	MsrA act 9.7 | MsrA activ conf 4.3
CCCCC(OC(=O)CN1C(=O)COc2ccccc21)C(=O)NC1CCCCC1 (configuration not stated)	none
